Consider 38 molecules from PubChem BioAssay AID492951 (Molecular Libraries Program, Specialized Chemistry Center, …, 2010).

For orientation: inhibition means the percentage by which the read-out fell short of the control.

The test addresses Hexokinase-4 (Homo sapiens) (UniProt P35557). The test can be described thus: human glucokinase inhibition, counter-screen for TbHK1 inhibitor project, biochemical, recombinant hGlck (AID 492951). Conditions: G6PDH-coupled NADH absorbance 340 nm, at 10 µM; active compounds read high. An outline of the steps: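 Test system: recombinant human glucokinase, G6PDH-coupled; Medium: pH 7.9 TEA buffer, MgCl2, NAD+; Also added: 20 mM glucose as reaction starter, plus 1 mM ATP; Compound dosing: single final test compound dose of 10 µM; Schedule: 10 min preincubation at room temperature; Measured by: NADH formation by absorbance at 340 nm; Repeats: triplicate.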

A number with no mark means an inactive call. Active and inactive are the calls of the source.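 Rule for the calls: active = inhibition above 10%; inactive = the rest.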

Sequence of Hexokinase-4 (Homo sapiens) (P35557 whole entry, looked up): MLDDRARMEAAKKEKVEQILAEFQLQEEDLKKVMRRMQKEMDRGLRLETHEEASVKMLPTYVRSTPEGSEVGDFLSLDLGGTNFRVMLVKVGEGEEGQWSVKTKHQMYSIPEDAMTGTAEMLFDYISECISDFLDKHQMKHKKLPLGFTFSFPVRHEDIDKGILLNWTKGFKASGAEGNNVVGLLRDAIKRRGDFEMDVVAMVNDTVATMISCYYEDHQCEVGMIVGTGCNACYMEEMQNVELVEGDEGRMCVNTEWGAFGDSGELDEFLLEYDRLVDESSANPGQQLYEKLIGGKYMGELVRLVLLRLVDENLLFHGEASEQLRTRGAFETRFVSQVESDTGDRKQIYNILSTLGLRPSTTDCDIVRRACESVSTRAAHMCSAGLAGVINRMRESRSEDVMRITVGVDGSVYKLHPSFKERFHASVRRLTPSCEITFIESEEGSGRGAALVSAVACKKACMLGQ

On to `COc1ccc(C(=O)NC(CC(=O)O)c2ccc(Cl)cc2)cc1` (stereo not drawn), for which the result was inactive. `O=C1c2ccccc2S(=O)N1c1ccc(Cl)cc1` (stereo not drawn): the inhibition was 37.2% (active). `COc1ccc(C(=O)Nc2cc(F)ccc2C(=O)O)cc1`: the outcome was inactive. Same read-out and setting: then `O=C(Nc1cc(Cl)ccc1C(=O)O)c1ccncc1`, with “inactive”. Take `O=c1c2ccccc2sn1-c1ccc(Cl)cc1`: the inhibition was 35.6% (active). `CCc1ccc(C(=O)Nc2cc(Br)ccc2C(=O)O)cc1`: the result was inactive. On to `COC(=O)c1cc(Cl)ccc1NC(=O)c1ccc(OC)cc1`, for which the outcome was inactive. On to `O=C(Nc1ccc([N+](=O)[O-])cc1Cl)c1cc(Cl)ccc1O`, for which the inhibition is 32.1% (active). For the molecule `O=C(Nc1cc(Cl)ccc1C(=O)O)c1ccc(Cl)cc1`, the result was inactive. As for `O=c1c2cc(F)ccc2sn1-c1ccccc1Cl`, the inhibition was 14.4% (active). Regarding `COC(=O)c1ccc(Cl)cc1NC(=O)c1ccc(Cl)cc1`, the result was inactive. Still for that read-out and setting: in the case of `COc1ccc(C(=O)Nc2cc(-c3ccccc3)ccc2C(=O)O)cc1` it was “inactive”. On to `O=c1c2ccc(F)cc2sn1-c1ccccc1`, for which the inhibition was 37.8% (active). On to `O=C(Nc1cc(Cl)ccc1C(=O)O)c1ccc(C2CCC2)cc1`, for which the inhibition is 35.4% (active). Take `Cn1sc(=O)c2ccccc21`: the inhibition was 56.2% (active). `O=C(Cn1sc2ccccc2c1=O)Nc1ccc(Cl)cc1`: the outcome was inactive. Take `C=C(C)c1ccc(C(=O)Nc2cc(Cl)ccc2C(=O)O)cc1`: the inhibition is 25.9% (active).

For the molecule `CCCCCC(=O)Nc1cc(Cl)ccc1C(=O)O`, the result was inactive. With `O=c1c2cc(Br)ccc2sn1-c1ccccc1`, the inhibition is 38.4% (active). With `O=c1c2ccccc2on1-c1ccccc1`, the outcome was inactive. With `COc1ccc(C(=O)Nc2cc(Cl)ccc2C(=O)O)cn1`, the outcome was inactive. As to `COc1ccc(C(=O)Nc2cc(Cl)ccc2O)cc1`, the inhibition was 22.2% (active). Consider `O=C(Nc1cc(Cl)ccc1C(=O)O)c1ccoc1`, for which the result was inactive. Consider `O=C(Nc1cc(Cl)ccc1C(=O)O)c1ccc(C(F)(F)F)cc1`, for which the result was inactive. As to `Cc1ccc(C(=O)Nc2cc(Cl)ccc2C(=O)O)cc1C`, the result was inactive.

As to `COc1cccc(C(=O)Nc2cc(Cl)ccc2C(=O)O)c1`, the result was inactive. The same measure, in the same setting: in the case of `COC(=O)c1ccc(Cl)cc1NS(=O)(=O)c1ccc(OC)cc1` it was “inactive”. `O=c1s[nH]c2ccccc12`: the inhibition was 48.8% (active).

In the case of `CCCCCCC(=O)Nc1cc(Cl)ccc1C(=O)O`, the outcome was inactive. On to `CCC(C)(C)c1ccc(C(=O)Nc2cc(Cl)ccc2C(=O)O)cc1`, for which the inhibition was 26% (active). Same read-out and setting: in the case of `COc1ccc(C(=O)N(C)c2cc(Cl)ccc2C(=O)O)cc1` it was 6.7%. As to `Cn1sc2ccccc2c1=O`, the outcome was inactive. Consider `O=c1c2cc(N3CCOCC3)ccc2sn1-c1ccccc1`, for which the outcome was inactive.

For the molecule `O=c1c2cc(F)c(F)cc2sn1-c1ccccc1`, the inhibition is 16.9% (active). On to `CC(C)(C)c1ccc(C(=O)Nc2cc(Br)ccc2C(=O)O)cc1`, for which the inhibition is 26.2% (active).

Take `O=C(Cn1sc2ccccc2c1=O)N1CCCCC1`: the result was inactive. With `O=c1c2cc(F)ccc2sn1-c1ccc(Cl)cc1`, the inhibition was 40% (active). As for `Cc1ccccc1NC(=O)Cn1sc2ccccc2c1=O`, the outcome was inactive.
